Sampled rows, rich in hits. Any-hit rate of the full collection: about 6.7%.
CSC inhib = cancer stem cell inhibition. cancer stem cell-like cells viability, luminescence. hit rate 1.1% among 300,000. AID 2717. inhibition, % at 7.5 µM; in the data active means inhibition above about 75%; tested in HMLE shEcad cells
CHOP inh = CHOP inhibition in unfolded protein response. CHO-K1 CHOP-promoter luciferase, tunicamycin-induced, 15-18 h. inhibition, % at 10 µM. hit rate 3.8% among 220,000. AID 2732;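 active means compounds that reduced the stress-induced luciferase reporter signal by more than about 70% of percent inhibition, limit read from the data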
T cruzi repl = T. cruzi replication inhibition. T. cruzi beta-gal in NIH3T3, luminescence, 90 h. inhibition, % (no concentration beside the values). hit rate 1.4% among 300,000. AID 1885;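 active means mean inhibition across valid replicates above about 55%, limit read from the data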;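 further: signal also drops with host cell toxicity which is not excluded here; higher percent means less beta-gal luminescence so fewer parasites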
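Incubation – ≥90 h infection period, 3 h prior cell attachment · System – NIH/3T3 fibroblasts plus reporter T. cruzi · Doses – compound pinned at 50 nL/well, DMSO · Read-out basis – percent inhibition of parasite-derived β-gal signal · Signal – luminescent β-galactosidase signal after 60 min lysis · Also added – 5000 T. cruzi trypomastigotes/well · Medium – Low-serum DMEM with 2% FBS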
Beta cell apopt = beta cell apoptosis inhibition | INS-1E cytokine-induced death, ATP luminescence, 48 h; percent of positive-control rescue, neutral wells zero | protection from apoptosis, % (test concentration not listed) | hit rate 0.8% among 300,000;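 active means Every replicate reaches about 75%, or at least half do and their mean reaches it too, limit read from the data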;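 further: higher means more ATP so stronger rescue from cytokine killing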
GRIN3A LBD mod = NR3A (human) ligand-binding domain modulation; NR3A LBD differential scanning fluorimetry, Tm shift; 0% = protein alone, 100% = glycine-bound protein; Tm shift relative to glycine control, % at 25 µM; hit rate 2.5% among 340,000; AID 1259313;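 active means melting temperature shift of at least 10% of the positive control shift, at one fixed dose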
PREPL inh = human PREPL enzyme inhibition. Q4J6C6. recombinant PREPL, fluorescence polarization activity-based probe. inhibition, % at 5.96 µM. hit rate 0.68% among 320,000; in the data active means inhibition above about 43%
Target sequence (Q4J6C6 whole entry, looked up): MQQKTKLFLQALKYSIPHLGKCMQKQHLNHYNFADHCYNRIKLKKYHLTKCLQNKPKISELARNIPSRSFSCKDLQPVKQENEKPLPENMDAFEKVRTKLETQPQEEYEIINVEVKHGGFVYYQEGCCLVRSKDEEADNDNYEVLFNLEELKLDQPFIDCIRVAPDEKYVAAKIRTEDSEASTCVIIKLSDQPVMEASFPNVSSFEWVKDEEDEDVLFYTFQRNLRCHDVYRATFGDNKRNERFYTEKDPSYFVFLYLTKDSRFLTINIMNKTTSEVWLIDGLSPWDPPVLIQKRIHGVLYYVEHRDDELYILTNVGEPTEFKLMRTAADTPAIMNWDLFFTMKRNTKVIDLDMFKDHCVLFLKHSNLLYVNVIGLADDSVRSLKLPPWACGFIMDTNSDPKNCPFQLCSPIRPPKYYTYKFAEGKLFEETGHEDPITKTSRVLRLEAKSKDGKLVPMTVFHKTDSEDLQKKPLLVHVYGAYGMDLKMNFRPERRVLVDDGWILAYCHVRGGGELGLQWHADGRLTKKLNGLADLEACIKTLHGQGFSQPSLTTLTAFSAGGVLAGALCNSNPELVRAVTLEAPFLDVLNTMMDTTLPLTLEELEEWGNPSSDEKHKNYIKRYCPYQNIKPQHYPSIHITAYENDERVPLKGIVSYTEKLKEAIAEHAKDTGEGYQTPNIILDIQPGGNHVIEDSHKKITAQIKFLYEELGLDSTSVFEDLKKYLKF
Hits are given with their value; - = inactive; . = no result given.

SMILES	CSC inhib	CHOP inh	T cruzi repl	Beta cell apopt	GRIN3A LBD mod	PREPL inh
CNS(=O)(=O)c1cccc(C(=O)OCc2cc(=O)oc3c(C)c(O)ccc23)c1	-	.	-	-	-	-
CC(=O)Nc1ccc(NC(=O)C(OC(=O)c2ccccc2)C(OC(=O)c2ccccc2)C(=O)O)cc1 (centres undefined)	-	-	-	-	-	-
CCCOc1ccc2ccccc2c1/C=C1\SC(=O)NC1=O	-	.	-	-	-	-
COn1cnnc1-c1ccccc1	-	-	-	-	-	-
CN=c1scc(-c2ccc(F)cc2)n1/N=C/c1ccc(O)c(O)c1	.	71.9	.	.	-	.
COc1ccccc1CCNC(=O)Cn1ccc2cc(S(=O)(=O)N3CCC(C)CC3)ccc21	-	.	-	-	-	-
Cc1cc2oc(=O)cc(Cn3ncc(Cl)c(Cl)c3=O)c2cc1Cl	80	105	57	110	-	-
CC(=O)NC(c1ccco1)c1cc(Cl)c2ccc(Cl)nc2c1O (centres undefined)	-	.	.	-	-	-
O=C(Nc1nc2c(Br)cc(Br)cc2c(=O)s1)C1CCC1	-	91	-	-	-	-
COc1ccc(C(OCC(O)CNCCc2ccc(S(N)(=O)=O)cc2)c2ccc(OC)cc2)cc1 (centres undefined)	-	.	-	-	-	-
CN1CCN(S(=O)(=O)c2ccc(NC(=O)c3ccc(Br)s3)cc2)CC1	-	-	-	-	28.9	-
CCC(C)[C@H](NS(=O)(=O)c1ccc(C)cc1)C(=O)N1CCC(C(=O)N[C@@H](Cc2ccccc2)C(=O)O)CC1 (some centres undefined)	-	.	-	-	13	-
O=C(O)c1cc(-c2cccc([N+](=O)[O-])c2)n[nH]1	-	-	-	-	-	-
COc1ccc(NC(=O)C2CCN(S(=O)(=O)c3cccnc3)CC2)cc1Cl	-	-	-	-	-	-
O=C1OCCN1C(=O)[C@H]1[C@H](c2ccc([N+](=O)[O-])cc2)C(c2ccc(F)cc2)=NN1c1ccc(Br)cc1	.	.	.	.	12.7	.
C=CCSC1=N/C(=C\c2ccc(C)o2)C(=O)S1	-	72	-	-	-	-
CCC(C(=O)Nc1ccc([N+](=O)[O-])cn1)c1ccccc1 (centres undefined)	-	.	-	-	-	-
COc1cc(CC(=O)Nc2sccc2C(N)=O)cc(OC)c1OC	-	-	-	-	-	-
Cc1ccc(C(=O)Nc2ccccc2C(=O)NC(CC(=O)O)C(=O)O)cc1 (centres undefined)	-	-	-	-	-	-
COc1cc(C)c(CN2CCN(C(C)C(=O)NC(C)c3ccccc3)CC2)cc1OC (centres undefined)	-	.	-	-	-	-
Cc1ccc(C(=O)NC2CCCCCCC2)cc1S(=O)(=O)N1CCOCC1	.	.	.	.	34	.
COc1ccc(CN2CCN(C(=O)CCC(=O)Nc3nnc(C4CCCCC4)s3)CC2)cc1F	-	.	-	.	-	-
CCC(=O)c1ccc(OCC(=O)NCCc2ccccn2)cc1	-	-	-	-	-	-
COc1ccc(CN2CCN(C(c3ccc(F)cc3)c3ccc(F)cc3)CC2)c(OC)c1OC	-	.	-	.	13	-
C/C(=N\NC(=O)Cn1c(-c2ccccn2)nc2ccccc21)c1ccccc1	-	-	-	-	-	-
SMILES	CSC inhib	CHOP inh	T cruzi repl	Beta cell apopt	GRIN3A LBD mod	PREPL inh
CC(C)Nc1ncnc2c1cnn2-c1ccc(Cl)cc1	-	75	-	.	-	-
Cc1ccccc1NC(=O)NC1CCCCCCC1	-	.	-	-	-	-
CC(=O)Nc1ccc(NC(=O)c2ccc(Cl)c(S(=O)(=O)N3CCc4ccccc43)c2)cc1	.	.	.	.	13	.
N=C(N)SCc1nc2ccccc2c(=O)n1-c1ccccc1Cl	93	-	-	-	-	-
N#C/C(=C\c1ccc(-c2ccc(Br)cc2)o1)C(=O)NCCc1c[nH]c2ccccc12	-	-	-	-	27	-
NC1=NC(c2ccc(Cl)cc2)C(C(=O)c2ccccc2)N1 (centres undefined)	-	-	-	-	-	-
CCN1CCN(CCOc2cccc(Cl)c2Cl)CC1	-	-	78	.	-	-
COc1ccc(N2CCN(S(=O)(=O)CCNC(=O)C3CC3)CC2)cc1	-	.	-	.	13	-
O=C(NN=C(c1ccccc1)c1ccccn1)c1ccccc1	-	.	.	103	-	-
CC(C)NC(=O)C(=O)NNC(=O)CCc1ccccc1	-	-	-	-	-	-
O=C(NCC(c1cccnc1)N1CCN(c2ccc(F)cc2)CC1)c1ccco1 (centres undefined)	-	-	60	-	-	-
O=C(Nc1ccc(Cl)c(Cl)c1)Nc1cc(S(=O)(=O)N2CCOCC2)ccc1N1CCCC1	-	-	-	-	11.2	-
CN1C(=O)c2cccc3c(S(=O)(=O)NCCc4ccccc4)ccc1c23	-	.	-	-	16	-
O=C(COC(=O)C12CC3CC(CC(Br)(C3)C1)C2)Nc1c(F)cccc1F	-	.	.	-	-	-
Cc1ccc(-c2csc(N3CCC(C(N)=O)(N4CCCCC4)CC3)n2)cc1	-	82	-	-	-	-
COc1ccc(C(=O)N2CCc3[nH]nc(-c4ccccc4)c3C2)cc1	-	.	-	-	-	-
COc1ccc(/C=C2/SC(=O)N(CCC(=O)Nc3ccc(S(=O)(=O)Nc4nccs4)cc3)C2=O)cc1	-	-	-	.	-	-
CCCCCCCCNS(=O)(=O)CCNC1CC1	.	.	.	.	-	.
O=C(Cn1c(C(=O)N2CCN(C3CCCCC3)CC2)cc2sccc21)c1ccccc1	-	-	76	-	-	-
O=C(Nc1ccc(Nc2ccccc2)cc1)c1ccc(Cl)c([N+](=O)[O-])c1	-	.	-	-	24	-
CCOc1ccc(NS(=O)(=O)c2ccc3c(c2)CCN3C(=O)C2CCC2)cc1	-	81.9	-	-	-	-
CCc1cccc(CC)c1NC(=O)c1cccc(S(=O)(=O)N2CCN(C)CC2)c1	-	.	-	-	-	.
CC(OC(=O)c1ccccc1Br)C(=O)Nc1nc(-c2cccc([N+](=O)[O-])c2)cs1 (centres undefined)	-	-	-	-	-	-
CCCCCC(O)(CCCCC)C(=O)NNc1ccccc1	-	91	-	-	-	-
CCN1CCN(Cc2ccc(NC(=O)c3cc(NC(=O)c4cc(C)on4)cc(OC)c3)cc2C(F)(F)F)CC1	-	.	-	-	-	-
Cc1ccc(-n2ncc3c(=O)[nH]c(SCC(=O)N4CCOCC4)nc32)cc1	-	-	-	-	-	-
O=C1c2ccccc2[C@@H]2C[C@@H](O)[C@H](Nc3cccc4ccccc34)CCN12	.	.	.	.	-	.
